The values below come from ChEMBL document CHEMBL4390654, “Microwave-assisted solid-phase synthesis of antisense acpP peptide nucleic acid-peptide conjugates active against colistin- and tigecycline-resistant E. coli and K. pneumoniae” (Eur J Med Chem, 2019).

The subject of data set [1] is Klebsiella pneumoniae. As to the kind of experiment: Antibacterial activity against Klebsiella pneumoniae ATCC 13883 assessed as reduction in microbial growth incubated for 20 hrs. Format: functional. Summed up:
(§1)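 Broth microdilution MIC after a modified Hancock protocol for cationic peptides, in non-binding polystyrene plates. Inoculum ~2 × 10^5 CFU/mL in Mueller-Hinton broth with Mg²⁺ and Ca²⁺ at 4 mg/L each. Compounds dissolved in water, diluted in 0.01% acetic acid, 0.2% BSA (final), added as 10× aliquots. Covered plates incubated 20 h at 35 °C (± 2 °C) with shaking at 220 rpm. MIC read as lowest inhibiting concentration.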

The subject of data set [2] is Escherichia coli. As to the kind of experiment: Antibacterial activity against Escherichia coli ATCC 25922 assessed as reduction in microbial growth incubated for 20 hrs. The data set is classed as functional. The gist of the method:
(§2)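 Broth microdilution MIC (modified Hancock protocol) in non-binding polystyrene plates. Inoculum ~2 × 10^5 CFU/mL in Mueller-Hinton broth with Mg²⁺ and Ca²⁺ at 4 mg/L each. Compounds dissolved in water, diluted in 0.01% acetic acid/0.2% BSA (final), added as 10× stocks. Covered plates incubated 20 h at 35 °C (± 2 °C) with 220 rpm circular shaking before MIC read.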

For data set [3], the system named is Klebsiella pneumoniae. Kind of data set: Antibacterial activity against multi-drug resistant Klebsiella pneumoniae NMI 3081/09 assessed as reduction in microbial growth incubated for 20 hrs. Format: functional. The gist of the method:
as §2

The next data set has as its system Staphylococcus aureus. As to the kind of experiment: Antibacterial activity against Staphylococcus aureus ATCC 29213 assessed as reduction in microbial growth incubated for 20 hrs. The data set is classed as functional. The gist of the method:
as §1

Data set [4] concerns Pseudomonas aeruginosa. Kind of data set: Antibacterial activity against Pseudomonas aeruginosa PAO1 assessed as reduction in microbial growth incubated for 20 hrs. The data set is classed as functional. Summed up:
as §1

Data set [5] deals with Escherichia coli. As to the kind of experiment: Antibacterial activity against multi-drug resistant Escherichia coli NMI 3898/15 assessed as reduction in microbial growth incubated for 20 hrs. Format: functional. The gist of the method: as §2
Data set [6] concerns Klebsiella pneumoniae. Kind of data set: Antibacterial activity against multi-drug resistant Klebsiella pneumoniae NMI 2697/14 assessed as reduction in microbial growth incubated for 20 hrs. Format: functional. The gist of the method:
as §2

The test system of data set [7] is Pseudomonas aeruginosa. Kind of data set: Antibacterial activity against multi-drug resistant Pseudomonas aeruginosa NMI 506/17 assessed as reduction in microbial growth incubated for 20 hrs. Format: functional. Summed up:
as §2

For data set [8], the system named is Acinetobacter baumannii. As to the kind of experiment: Antibacterial activity against Acinetobacter baumannii NMI 3658/17 assessed as reduction in microbial growth incubated 20 hrs. The data set is classed as functional. Summed up:
as §1

For data set [9], the system named is Pseudomonas aeruginosa. Kind of data set: Antibacterial activity against Pseudomonas aeruginosa ATCC 27853 assessed as reduction in microbial growth incubated for 20 hrs. The data set is classed as functional. The gist of the method: as §1
Data set [10] deals with Escherichia coli. As to the kind of experiment: Antibacterial activity against multi-drug resistant Escherichia coli NMI 3548/14 assessed as reduction in microbial growth incubated for 20 hrs. The data set is classed as functional. Summed up: as §2
For data set [11], the system named is Acinetobacter baumannii. Kind of data set: Antibacterial activity against Acinetobacter baumannii ATCC 19606 assessed as reduction in microbial growth incubated for 20 hrs. The data set is classed as functional. Summed up: as §1
The test system of data set [12] is Escherichia coli. Kind of data set: Antibacterial activity against Escherichia coli lacking a functional SbmA assessed as reduction in microbial growth incubated for 20 hrs. Summed up: as §1
Data set [13] in a line: Hemolytic activity against RBC (unknown origin) at 100 uM. Format: ADME, cell-based, Erythrocyte. To be noted: red blood cells (erythrocytes); read-out: Activity.
Where [14] appears, read: ATCC 19606 = CIP 70.34 = JCM 6841, 20 h.

Regarding COLISTIN, the MIC with Klebsiella pneumoniae [1] was 2 to 4 mg/L; in the data set with Escherichia coli [2], 0.125 to 0.5 mg/L; in the data set on Klebsiella pneumoniae [3], 0.25 to 1 mg/L; with Staphylococcus aureus it was above 16 mg/L; in the data set on Pseudomonas aeruginosa [4] it was 0.5 mg/L; in the data set with Escherichia coli [5] it was 2 to 4 mg/L. In addition, the minimal inhibitory concentration (MIC) is above 16 mg/L in the data set with Klebsiella pneumoniae [6]; above 16 mg/L in the data set on Pseudomonas aeruginosa [7]; above 16 mg/L with Acinetobacter baumannii [8]; 0.25 mg/L with Pseudomonas aeruginosa [9]; 4 mg/L in the data set with Escherichia coli [10]; 0.25 mg/L in the data set on Acinetobacter baumannii [11] (ATCC 19606 = CIP 70.34 = JCM 6841). In addition, the MIC in the data set on Escherichia coli [12] is 0.5 mg/L.
For the compound `CC[C@@H](C)[C@@H](NC(=O)[C@H]1CCCN1C(=O)[C@@H](CCCNC(=N)N)NC(=O)[C@H]1CCCN1C(=O)[C@@H](Cc1cnc[nH]1)NC(=O)[C@@H](CO)NC(=O)[C@H](NC(=O)[C@H]1CCCN1C(=O)[C@@H](CCCNC(=N)N)NC(=O)[C@H]1CCCN1C(=O)[C@@H](CO)NC(=O)[C@@H](Cc1ccc(O)cc1)NC(=O)[C@H]1CCCN1C(=O)[C@@H](CCCNC(=N)N)NC(=O)[C@H]1CCCN1C(=O)[C@@H](CCCNC(=N)N)NC(=O)CCCCCNC(=O)[C@H](N)CCCNC(=N)N)[C@H](C)O)C(=O)N[C@H](CCCNC(=N)N)C(=O)N[C@@H](C(=O)N[C@H](CSC1CC(=O)N(CCC(=O)NCCOCCOC(=O)N[C@H](CS)C(=O)N[C@@H](C(=O)N[C@H](CS)C(=O)N[C@H](C)C(=O)N[C@@H](C(=O)N[C@H](C)C(=O)N[C@H](CS)C(=O)N[C@@H](C(=O)N[C@H](CS)C(=O)N[C@@H](C(N)=O)[C@H](C)O)[C@H](C)O)[C@H](C)O)[C@H](C)O)C1=O)C(N)=O)C(C)C` (stereo not given in full), the MIC was 8 to 16 mg/L with Klebsiella pneumoniae [1] (ATCC 13883, 20 h); 32 mg/L in the data set on Escherichia coli [2] (ATCC 25922, 20 h); 64 mg/L with Klebsiella pneumoniae [3] (NMI 3081/09, 20 h); above 64 mg/L with Staphylococcus aureus (ATCC 29213, 20 h); above 64 mg/L in the data set with Pseudomonas aeruginosa [4] (PAO1, 20 h); 32 to 64 mg/L in the data set on Escherichia coli [5] (NMI 3898/15, 20 h). The minimum inhibitory concentration (MIC) in the data set with Klebsiella pneumoniae [6] (NMI 2697/14, 20 h) is at least 64 mg/L; in the data set with Escherichia coli [10] (NMI 3548/14, 20 h), 32 mg/L; in the data set with Acinetobacter baumannii [11] (setting [14]), 64 mg/L; in the data set with Escherichia coli [12] it was 64 mg/L. Also, in data set [13], the hemolysis at 100 µM was below 1%.
On to `CC[C@H](C)[C@H](NC(=O)[C@H](CCCCN)NC(=O)[C@H]([C@@H](C)CC)N(C(=O)[C@H](CCCNC(=N)N)NC(=O)CCCCCNC(=O)[C@@H](N)CCCNC(=N)N)C(=O)[C@H](CCCNC(=N)N)NC(=O)CCCCCNC(=O)[C@@H](N)CCCNC(=N)N)C(=O)N[C@@H](CC(C)C)C(=O)N[C@@H](Cc1ccccc1)C(=O)N[C@@H](CCC(N)=O)C(=O)N[C@@H](CC(N)=O)C(=O)N[C@@H](CCCNC(=N)N)C(=O)N[C@@H](CCCNC(=N)N)C(=O)N[C@@H](CCSC)C(=O)N[C@@H](CCCCN)C(=O)N[C@@H](Cc1c[nH]c2ccccc12)C(=O)N[C@@H](CCCCN)C(=O)N[C@@H](CCCCN)C(N)=O`, for which the MIC in the data set with Klebsiella pneumoniae [1] (ATCC 13883, 20 h) was 64 mg/L; with Escherichia coli [2] (ATCC 25922, 20 h), 8 mg/L; with Klebsiella pneumoniae [3] (NMI 3081/09, 20 h), above 64 mg/L; in the data set on Staphylococcus aureus (ATCC 29213, 20 h), 32 to 64 mg/L; in the data set with Pseudomonas aeruginosa [4] (PAO1, 20 h), 8 mg/L; in the data set with Escherichia coli [5] (NMI 3898/15, 20 h) it was 16 mg/L. Further, the minimum inhibitory concentration (MIC) with Klebsiella pneumoniae [6] (NMI 2697/14, 20 h) was above 64 mg/L; in the data set with Escherichia coli [10] (NMI 3548/14, 20 h), 4 to 8 mg/L; in the data set with Acinetobacter baumannii [11] (setting [14]), 8 mg/L; in the data set with Escherichia coli [12], 8 mg/L. For the same compound, the hemolysis at 100 µM in data set [13] is below 1%.

Usually MIC stands for the lowest concentration found to suppress growth.
